From ChEMBL document CHEMBL1649496, “Piperaquine pharmacodynamics and parasite viability in a murine malaria model” (Antimicrob Agents Chemother, 2009)

Experiments:
Plasmodium berghei [1] = experiment: Antiplasmodial activity against Plasmodium berghei ANKA infected in Swiss mouse assessed as assessed as time required for parasite recrudescence at 90 mg/kg, ip; format: functional; settings: route intraperitoneal
Plasmodium berghei [2] = experiment: Antiplasmodial activity against Plasmodium berghei ANKA infected in Swiss mouse assessed as parasitemia at 90 mg/kg, ip administered 5 days after infection measured up to 25 days; format: functional; settings: route intraperitoneal
Summary of the method: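 Donor blood from previously infected, treated mice was taken by cardiac puncture and the red cells washed three times in 0.9% NaCl. A 1:5 dilution (<10^5 parasites) was given i.p. to naive male mice (5 weeks; n = 5 per donor). Five days later, three mice per group received a single 90 mg/kg i.p. dose of piperaquine phosphate and two stayed untreated. Giemsa smears were read twice daily.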

Plasmodium berghei [3] = experiment: Antiplasmodial activity against Plasmodium berghei ANKA infected in Swiss mouse assessed as median survival time at 90 mg/kg, ip administered 5 days after infection; format: functional; settings: route intraperitoneal
Summary of the method: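 Naive male Swiss mice (5 weeks, n = 5 per donor) inoculated i.p. with 200 µl of a 1:5 dilution of saline-washed, buffy-coat-depleted red cells from PQP-treated infected donor mice (<105 parasites). Five days later three mice per cohort received single i.p. 90 mg/kg PQP in glycerol/phosphate buffer pH 7.1/polysorbate 80; two left untreated. Parasitemia by Giemsa thin films twice daily; median survival recorded.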

[4] = Plasma concentration in Swiss mouse infected with Plasmodium berghei ANKA at 90 mg/kg, ip after 60 days; format: ADME, organism-based; parameters: dose 90 mg/kg, route intraperitoneal
Summary of the method: (§1)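 Infected Swiss mice (n = 4) were dosed with 90 mg/kg piperaquine phosphate i.p. at day 0. Plasma was taken by cardiac puncture, centrifuged at 3,000 x g for 5 min and stored at –80°C. Drug was measured by a validated HPLC assay (LOQ 1.6 µg/liter, LOD 0.7 µg/liter, CV <12%). Values are mean ± SD.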

Plasmodium berghei [5] = experiment: Antiplasmodial activity against Plasmodium berghei ANKA infected in Swiss mouse assessed as parasitemia at 90 mg/kg, ip measured on day 90 postinfection; format: functional; settings: route intraperitoneal
Summary of the method: (§2)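 Male Swiss mice (5–6 weeks) infected i.p. with 10^7 P. berghei ANKA-parasitized erythrocytes taken from passage BALB/c mice and diluted in citrate-phosphate-dextrose. At 64 h (3–5% parasitemia confirmed by thin film), piperaquine phosphate was given once i.p. at 90 mg/kg in 50% glycerol/30% isotonic phosphate buffer pH 7.1/20% polysorbate 80. Parasitemia was read from May-Grunwald Giemsa tail-blood smears (mean ± SD) and tracked from dosing (day 0).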

Plasmodium berghei [6] = experiment: Antiplasmodial activity against Plasmodium berghei ANKA infected in Swiss mouse assessed as parasitemia at 90 mg/kg, ip measured on day 25 postinfection; format: functional; settings: route intraperitoneal; summary of the method: as §2
Plasmodium berghei [7] = experiment: Antiplasmodial activity against Plasmodium berghei ANKA infected in Swiss mouse assessed as parasitemia at 90 mg/kg, ip measured on day 60 postinfection; format: functional; settings: route intraperitoneal; summary of the method: as §2
[8] = Plasma concentration in Swiss mouse infected with Plasmodium berghei ANKA at 90 mg/kg, ip after 25 days; format: ADME, organism-based; parameters: dose 90 mg/kg, route intraperitoneal; summary of the method: as §1
[9] = Plasma concentration in Swiss mouse infected with Plasmodium berghei ANKA at 90 mg/kg, ip after 40 days; format: ADME, organism-based; parameters: dose 90 mg/kg, route intraperitoneal; summary of the method: as §1
Plasmodium berghei [10] = experiment: Antiplasmodial activity against Plasmodium berghei ANKA infected in Swiss mouse assessed as parasitemia at 90 mg/kg, ip measured on day 40 postinfection; format: functional; settings: route intraperitoneal; summary of the method: as §2
Plasmodium berghei [11] = experiment: Antiplasmodial activity against Plasmodium berghei ANKA infected in Swiss mouse assessed as parasitemia at 90 mg/kg, ip measured on day 13 postinfection; format: functional; settings: route intraperitoneal; summary of the method: as §2

SMILES: Clc1ccc2c(N3CCN(CCCN4CCN(c5ccnc6cc(Cl)ccc56)CC4)CC3)ccnc2c1.O=P(O)(O)O [PIPERAQUINE PHOSPHATE]
- Time (Plasmodium berghei [1]): 7 days
- Activity (Plasmodium berghei [2]): 10%
- MST (Plasmodium berghei [3]): 19 days
- concentration at 1440 h [4]: 2 ng/mL
- Activity (Plasmodium berghei [5]): 0.9%
- Activity (Plasmodium berghei [6]): <0.015%
- Activity (Plasmodium berghei [7]): 0.3%
- concentration at 600 h [8]: 15 ng/mL
- concentration at 960 h [9]: 11 ng/mL
- Activity (Plasmodium berghei [10]): 0.1%
- Activity (Plasmodium berghei [11]): 1.32%
